This passage reports inhibition of growth results from ChEMBL document CHEMBL1932969, “Acyl derivatives of boswellic acids as inhibitors of NF-κB and STATs” (Bioorg Med Chem Lett, 2012).

Type in all cases: functional
One test concerns HEp-2. As to the kind of experiment: Anticancer activity against human Hep2 cells assessed as growth inhibition at 50 uM after 48 hrs by SRB assay. Particulars: HEp-2, 48 h, read-out: GI. The method, boiled down:
(§1)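 Cells exposed to test compounds at 50 µM for 48 h. Read-out is percent growth inhibition, with SEM given. 5-Fluorouracil and adriamycin serve as reference agents.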

For another test, the system named is DU-145. As to the kind of experiment: Anticancer activity against human DU145 cells assessed as growth inhibition at 50 uM after 48 hrs by SRB assay. Particulars: DU-145, 48 h, read-out: GI. The method, boiled down: as §1
Background: In SRB staining, fixed cells bind dye roughly in proportion to their protein.

The next test has as its system SW-620. Kind of test: Anticancer activity against human SW620 cells assessed as growth inhibition at 50 uM after 48 hrs by SRB assay. Particulars: SW-620, 48 h, read-out: GI. A digest of the protocol: as §1
The next test relates to COLO 205. As to the kind of experiment: Anticancer activity against human COLO205 cells assessed as growth inhibition at 50 uM after 48 hrs by SRB assay. To be noted: COLO 205, 48 h, read-out: GI. The method, boiled down:
as §1

The subject of a further test is PC-3. As to the kind of experiment: Anticancer activity against human PC3 cells assessed as growth inhibition at 50 uM after 48 hrs by SRB assay. Particulars: PC-3, 48 h, read-out: GI. The method, boiled down:
as §1

Another test concerns HT-29. As to the kind of experiment: Anticancer activity against human HT-29 cells assessed as growth inhibition at 50 uM after 48 hrs by SRB assay. To be noted: HT-29, 48 h, read-out: GI. The method, boiled down: as §1

On to `C[C@H]1[C@H](C)CC[C@]2(C)CC[C@]3(C)C(=CC[C@@H]4[C@@]5(C)CC[C@@H](OC=O)[C@](C)(C(=O)O)[C@@H]5CC[C@]43C)[C@H]12`, for which the inhibition of growth at 50 µM amounted to 72% with HEp-2; 90% in the test with DU-145; 87% with SW-620; 90% with COLO 205; 95% in the test on PC-3; 76% in the test with HT-29.
For the compound `COC(=O)[C@@]1(C)[C@H](O)CC[C@@]2(C)[C@H]1CC[C@]1(C)[C@@H]2C(=O)C=C2[C@@H]3[C@@H](C)[C@H](C)CC[C@]3(C)CC[C@]21C`, the inhibition of growth at 50 µM turned out to be 50% with HEp-2; 65% in the test with DU-145; 67% with SW-620; 70% in the test with COLO 205; 87% with PC-3; 67% in the test with HT-29.
With `CO[C@@]12[C@H](COC(N)=O)C3=C(C(=O)C(C)=C(N)C3=O)N1C[C@@H]1N[C@@H]12` [MITOMYCIN], the inhibition of growth at 50 µM in the test with HEp-2 came out at 58%; in the test with DU-145, 48%; in the test on SW-620, 55%; in the test on COLO 205, 43%; in the test on PC-3 it was 55%; with HT-29, 60%.
Consider `C[C@H]1[C@H](C)CC[C@]2(C)CC[C@]3(C)C(=CC(=O)[C@@H]4[C@@]5(C)CC[C@@H](OC=O)[C@](C)(C(=O)O)[C@@H]5CC[C@]43C)[C@H]12`, for which the inhibition of growth at 50 µM was 54% with HEp-2; 83% in the test with DU-145; 69% with SW-620; 73% in the test with COLO 205; 95% in the test with PC-3; 63% in the test with HT-29.
For the compound `COC(=O)[C@@]1(C)C(=O)CC[C@]2(C)[C@H]3CC=C4[C@@H]5[C@@H](C)[C@H](C)CC[C@]5(C)CC[C@@]4(C)[C@]3(C)CC[C@@H]12`, the inhibition of growth at 50 µM in the test with HEp-2 stood at 7%; in the test on DU-145, 50%; in the test on SW-620, 34%; in the test with COLO 205 it was 34%; in the test on PC-3, 44%; in the test with HT-29 it was 33%.
In the case of `C[C@H]1[C@H](C)CC[C@]2(C)CC[C@]3(C)C(=CC(=O)[C@@H]4[C@@]5(C)CC[C@H](OC(=O)CCC(=O)O)[C@](C)(C(=O)O)[C@@H]5CC[C@]43C)[C@H]12`, the inhibition of growth at 50 µM with HEp-2 amounted to 19%; in the test on DU-145, 83%; in the test with SW-620, 4%; with COLO 205, 28%; in the test on PC-3 it was 62%; in the test on HT-29 it was 17%.
As for `CC(=O)O[C@@H]1CC[C@@]2(C)[C@@H](CC[C@]3(C)[C@@H]2C(=O)C=C2[C@@H]4[C@@H](C)[C@H](C)CC[C@]4(C)CC[C@]23C)[C@@]1(C)C(=O)O` [AKBA], the inhibition of growth at 50 µM in the test with HEp-2 worked out at 59%; with DU-145 it was 85%; with SW-620 it was 88%; in the test on COLO 205 it was 85%; with PC-3 it was 76%; in the test on HT-29, 88%.
Turning to `COC(=O)[C@]1(C)[C@@H]2CC[C@]3(C)[C@H](C(=O)C=C4[C@@H]5[C@@H](C)[C@H](C)CC[C@]5(C)CC[C@]43C)[C@@]2(C)CC[C@@H]1O`, the inhibition of growth at 50 µM turned out to be 0% in the test on HEp-2; 4% in the test on DU-145; 10% in the test on SW-620; 21% in the test with COLO 205; 5% in the test with PC-3; 8% with HT-29.
In the case of `C[C@H]1[C@H](C)CC[C@]2(C)CC[C@]3(C)C(=CC[C@@H]4[C@@]5(C)CC[C@H](O)[C@](C)(C(=O)O)[C@@H]5CC[C@]43C)[C@H]12`, the inhibition of growth at 50 µM with HEp-2 came out at 69%; in the test with DU-145, 89%; with SW-620, 63%; with COLO 205, 81%; with PC-3, 72%; with HT-29, 70%.
With `CC(=O)O[C@@H]1CC[C@@]2(C)[C@@H](CC[C@]3(C)[C@@H]2CC=C2[C@@H]4[C@@H](C)[C@H](C)CC[C@]4(C)CC[C@]23C)[C@@]1(C)C(=O)O`, the inhibition of growth at 50 µM was 85% in the test with HEp-2; 3% in the test with DU-145; 93% with SW-620; 91% in the test on COLO 205; 44% with PC-3; 93% with HT-29.
Turning to `CC(=O)O[C@H]1CC[C@@]2(C)[C@@H](CC[C@]3(C)[C@@H]2C(=O)C=C2[C@@H]4[C@@H](C)[C@H](C)CC[C@]4(C)CC[C@]23C)[C@@]1(C)C(=O)O`, the inhibition of growth at 50 µM with HEp-2 came out at 47%; with DU-145, 83%; with SW-620 it was 44%; in the test on COLO 205 it was 54%; in the test with PC-3 it was 62%; in the test on HT-29, 44%.
Consider `CCCC(=O)O[C@H]1CC[C@@]2(C)[C@@H](CC[C@]3(C)[C@@H]2CC=C2[C@@H]4[C@@H](C)[C@H](C)CC[C@]4(C)CC[C@]23C)[C@@]1(C)C(=O)O`, for which the inhibition of growth at 50 µM in the test on HEp-2 is 63%; in the test on DU-145, 89%; in the test with SW-620, 79%; in the test with COLO 205 it was 67%; in the test with PC-3, 83%; in the test on HT-29, 57%.
Regarding `C[C@H]1[C@H](C)CC[C@]2(C)CC[C@]3(C)C(=CC[C@@H]4[C@@]5(C)CC[C@@H](OC(=O)CCC(=O)O)[C@](C)(C(=O)O)[C@@H]5CC[C@]43C)[C@H]12`, the inhibition of growth at 50 µM in the test with HEp-2 was found to be 55%; with DU-145 it was 93%; in the test with SW-620 it was 67%; in the test on COLO 205, 88%; in the test on PC-3 it was 90%; in the test on HT-29, 72%.
As for `C[C@H]1[C@H](C)CC[C@]2(C)CC[C@]3(C)C(=CC(=O)[C@@H]4[C@@]5(C)CC[C@H](O)[C@](C)(C(=O)O)[C@@H]5CC[C@]43C)[C@H]12`, the inhibition of growth at 50 µM with HEp-2 is 51%; in the test on DU-145, 84%; with SW-620 it was 45%; in the test on COLO 205 it was 49%; with PC-3, 70%; in the test with HT-29, 44%.
With `C[C@H]1[C@H](C)CC[C@]2(C)CC[C@]3(C)C(=CC(=O)[C@@H]4[C@@]5(C)CC[C@@H](OC(=O)CCC(=O)O)[C@](C)(C(=O)O)[C@@H]5CC[C@]43C)[C@H]12`, the inhibition of growth at 50 µM with HEp-2 stood at 6%; in the test with DU-145 it was 51%; in the test with SW-620 it was 4%; in the test with COLO 205, 2%; in the test on PC-3 it was 38%; with HT-29 it was 5%.
